ChEMBL document CHEMBL1123510, “Investigation of the structural requirements for the kappa-selective opioid receptor antagonist, 6 beta,6 beta'-[ethylenebis(oxyethyleneimino)]bis[17-(cyclopropylmethyl)- 4,5 alpha-epoxymorphinan-3,14-diol] (TENA)” (J Med Chem, 1986)
pIC50: −log10 of the molar value.

Columns and labels:
Format in all cases: functional
[1] = species: Cavia porcellus; assay: Inhibitory concentration of compound was measured in muscle of the guinea pig ileum; conditions: Muscle tissue
Procedure, shortened: (§1)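 Electrically stimulated longitudinal muscle of guinea pig ileum; agonist IC50 for inhibition of the twitch, with potency expressed relative to a control morphine IC50 run in the same preparation.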

[2] = Ratio of IC50 of ethylketazocine (EK) in the presence of compound to IC50 of ethylketazocine in the absence of compound
Procedure, shortened: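 Guinea pig ileum longitudinal muscle, electrically stimulated; the kappa agonist ethylketazocine (EK) was run with and without the test antagonist, given at 20 nM or 2 nM depending on the compound. The IC50 ratio is EK IC50 with antagonist over EK IC50 alone.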

[3] = species: Cavia porcellus; assay: The agonist potency of compound was determined relative to control morphine IC50; procedure, shortened: as §1
[4] = species: Cavia porcellus; assay: Inhibitory concentration of morphine was measured in muscle of the guinea pig ileum; conditions: Muscle tissue; procedure, shortened: as §1

Row | SMILES | pIC50 [1] | IC50 ratio [2] | Relative potency [3] | pIC50 [4]
1 | N=C(N)NCCOCCOCCN[C@@H]1CC[C@@]2(O)C3Cc4ccc(O)c5c4C2(CCN3CC2CC2)[C@H]1O5.O=S(=O)(O)O (some centres not stated) | 7.94 | 1 | 9.1 | 6.98
2 | Oc1ccc2c3c1O[C@H]1[C@H](NCCOCCOCCNCc4ccccc4)CC[C@@]4(O)C(C2)N(CC2CC2)CCC314 (some centres not stated) | 6.69 | 3.1 | 5.2 | 6.97
3 | NCCOCCOCCN[C@@H]1CC[C@@]2(O)C3Cc4ccc(O)c5c4C2(CCN3CC2CC2)[C@H]1O5 (some centres not stated) | 7.68 | 1.1 | 5.8 | 6.91
